Tests used:
Human alphaherpesvirus 3 [1] = test: Antiviral activity against thymidine kinase deficient Varicella-Zoster virus 07-1 infected in HEL cells assessed as inhibition of plaque formation; assay type: functional, cell-based; conditions: Human alphaherpesvirus 3, 07-1, HEL
Method in brief: (§1)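 HEL fibroblast monolayers inoculated with 100 CCID50 HCMV (AD-169, Davis) or 20 PFU VZV (TK+ Oka, TK− 07-1). Adsorbed 1–2 h, inoculum removed, then incubated with compound dilutions. HCMV cytopathicity or VZV plaques scored once untreated infected controls reached completion. EC50 is 50% reduction. SI is CC50/EC50, and the potency ratio is the ratio of EC50s.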

[2] = Selectivity index, ratio of CC50 for human TZM-bl cells to EC50 for CCR5 tropic HIV1 BaL infected in human TZM-bl cells; assay type: toxicity, cell-based; conditions: read-out: Ratio CC50/EC50
[3] = Stability of the compound in phosphate buffer of pH 8 at 1 mg after 1 hr by 31P NMR spectroscopy; assay type: physicochemical; conditions: pH 8, 1 h
Method in brief: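 1 mg compound in 0.2 mL acetone-d6 plus 0.3 mL pH 8 buffer (0.1 M Na2HPO4 adjusted with 0.1 M HCl). In situ 31P NMR (202 MHz) at 37 °C, spectra every 30 min over 14 h.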

Human betaherpesvirus 5 = test: Antiviral activity against HCMV Davis strain infected in HEL cells assessed as inhibition of virus-induced cytopathic effect; assay type: functional, cell-based; conditions: Human betaherpesvirus 5, Davis; method in brief: as §1
[4] = test system: Human immunodeficiency virus 1; test: Antiviral activity against CCR5 tropic HIV1 BaL infected in human TZM-bl cells assessed as inhibition of virus-induced cytopathic effect preincubated with cells for 30 mins followed by viral infection measured after 48 hrs in presence of p-24 HIV-1 Ag by luciferase reporter gene assay; assay type: functional, cell-based; conditions: Human immunodeficiency virus 1, BaL
Method in brief: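 TZM-bl cells, 1 × 10^4 per well in DMEM with 10% FBS and 10 mM […], incubated 30 min at 37 °C with compound. Then HIV-1 NL4.3 (X4) or BaL (R5) added at 100 pg p24 Ag per well. After 48 h, cells lysed with luciferase substrate. Tat-induced luminescence read after 10 min dark incubation as a measure of replication.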

[5] = Cytotoxicity against human MT4 cells assessed as reduction in cell viability after 6 days by XTT tetrazolium dye-based assay
Method in brief: (§2)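 MT-4 cells, 1 × 10^4 per well, given compound dilutions and wild-type NL4-3 or K65R NL4-3. Virus titred to give 85–95% cell killing at day 6. Incubated 6 days at 37 °C, 5% CO2. Viability read by XTT at 450/650 nm. EC50 from CPE reduction and toxicity from uninfected drug wells, by four-parameter fit. Fold change is K65R EC50 over wild-type EC50.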

[6] = Selectivity index, ratio of CC50 for HepG2.2.15 cells to EC50 for HBV ayw1 infected in human HepG2(2.2.15) cells assessed as reduction in viral replication by measuring extracellular viral DNA copy
Method in brief: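 HepG2.2.15 cells (two copies of HBV ayw1 genome), 1.5 × 10^4/well in DMEM with 2% FBS and 380 μg/mL G418. After 16–24 h, compound added in triplicate, medium with compound renewed at day 3. Supernatant collected at day 6, Pronase-treated, and extracellular HBV DNA measured by TaqMan qPCR (precore/core) against an HBV DNA standard curve. EC50/EC90 derived; CC50 by MTS uptake.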

Human alphaherpesvirus 3 [7] = test: Potency index, ratio of (S)-9-[3-Fluoro-2-(phosphonomethoxy)propyl]adenine EC50 to compound EC50 for thymidine kinase deficient Varicella-Zoster virus 07-1; assay type: functional; method in brief: as §1
[8] = test system: Human immunodeficiency virus 1; test: Antiviral activity against tenofovir-resistant CXCR4-tropic HIV-1 NL4-3 harboring reverse transcriptase K65R mutant infected in human MT4 cells assessed as inhibition of viral replication inhibition of virus-induced cytopathic effect after 6 days by XTT dye based assay; assay type: functional, cell-based; conditions: Human immunodeficiency virus 1, NL4-3, MT4, 144 h; method in brief: as §2
Hepatitis B virus = test: Antiviral activity against HBV ayw1 infected in human HepG2(2.2.15) cells assessed as reduction in viral replication by measuring intracellular viral DNA copy number after 6 days byr by real-time qPCR assay; assay type: functional, cell-based; conditions: ayw1, HepG2 2.2.15, 144 h
Method in brief: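 Run as the HepG2.2.15 6-day assay (triplicate compound, medium with compound renewed at day 3). At the end, total intracellular DNA was isolated from the cells and HBV DNA copy number measured by TaqMan qPCR. EC50/EC90 derived; SI is CC50/EC50.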

[9] = Half life in human plasma at 1 uM by HPLC-MS/MS method; assay type: ADME, cell-free
Method in brief: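 Human plasma preincubated 10 min with pH 7.4 phosphate buffer at 37 °C. Compound added at final 1 μM and sampled at 0, 0.5, 1, 1.5 and 2 h into acetonitrile. Centrifuged and analysed by HPLC-MS/MS. t1/2 is the mean of two experiments.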

[10] = Selectivity index, ratio of CC50 for human TZM-bl cells to EC50 for CXCR4-tropic HIV-1 NL4-3 infected in human TZM-bl cells; assay type: toxicity, cell-based; conditions: read-out: Ratio CC50/EC50
[11] = Half life in human liver microsomes at 0.1 uM in presence of NADPH by HPLC-MS/MS method; assay type: ADME, microsome
Method in brief: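 Pooled human liver microsomes preincubated 10 min at 37 °C with an NADPH-regenerating system (1 mM NADP, 5 mM G6P, G6PDH) in pH 7.4 phosphate with 3 mM MgCl2 and 1 mM EDTA. Compound added at final 0.1 μM and sampled at 0–60 min into acetonitrile/methanol. Analysed by HPLC-MS/MS, mean of two experiments.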

[12] = Selectivity index, ratio of CC50 for human PHA-stimulated PBMCs to IC50 for CCR5 tropic HIV1 BaL infected in human PHA-stimulated PBMC
[13] = Cytotoxicity against human TZM-bl cells assessed as cell viability by tetrazolium dye assay; assay type: cell-based
[14] = Selectivity index, ratio of CC50 for human PHA-stimulated PBMC to IC50 for CXCR4-tropic HIV-1 NL4-3 infected in human PHA-stimulated PBMC
[15] = Cytotoxicity against human HepG2.2.15 cells assessed as cell viability by tetrazolium dye uptake assay; assay type: cell-based, HepG2 2.2.15
Method in brief: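 HepG2.2.15 cells (two integrated copies of HBV ayw1 genome) were seeded at 1.5 × 10^4 cells/well in DMEM with 2% FBS, 380 μg/mL G418, glutamine, antibiotics and nonessential amino acids. After 16−24 h, medium with various compound concentrations was added in triplicate and renewed on day 3. After 6 days of treatment, viability was read by MTS uptake and CC50 was calculated.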

Which EC50 (Human alphaherpesvirus 3 [1]) does the source give for CCCCCOC(=O)C[C@H](NP(=O)(CO[C@H](CF)Cn1cnc2c(N)ncnc21)Oc1ccccc1)C(=O)OCCCCC (stereo partly drawn) here?
Its EC50 is 57 nM.

What about the selectivity ratio [2] of the same molecule?
Its selectivity ratio is 7910.

What about the Stability [3] of the same molecule?
Its Stability is “Stable”.

What about the EC50 (Human betaherpesvirus 5) of the same molecule?
The EC50 was 6280 nM.

What about the EC50 [4] of the same molecule?
The EC50 was 4 nM.

And the CC50 at 144 h [5]?
The CC50 at 144 h was > 1000 nM.

What about the “Ratio CC50/EC50” value [6] of the same molecule?
Its value is 2256.

What about the “Ratio EC50” value (Human alphaherpesvirus 3 [7]) of the same molecule?
Its value is 2000.

And the EC50 [8]?
Its EC50 is 170 nM.

What about the EC50 (Hepatitis B virus) of the same molecule?
The EC50 was 20 nM.

And the EC90 (Hepatitis B virus)?
The EC90 was 6080 nM.

And the half-life at 1 µM [9]?
Its half-life at 1 µM is 89 min.

And the selectivity ratio [10]?
Its selectivity ratio is 3320.

What about the half-life at 0.1 µM [11] of the same molecule?
The half-life at 0.1 µM was 2 min.

And the “Ratio CC50/IC50” value [12]?
Its value is >113.

What about the CC50 [13] of the same molecule?
Its CC50 is 33200 nM.

What about the “Ratio CC50/IC50” value [14] of the same molecule?
The value was >827.

What about the CC50 [15] of the same molecule?
Its CC50 is 20300 to 22600 nM.

Source: ChEMBL document CHEMBL4038313, “Expanding the Antiviral Spectrum of 3-Fluoro-2-(phosphonomethoxy)propyl Acyclic Nucleoside Phosphonates: Diamyl Aspartate Amidate Prodrugs” (J Med Chem, 2017)
